Measurements taken from ChEMBL document CHEMBL4138118, “Novel thioglycosyl analogs of glycosyltransferase substrates as antiviral compounds against classical swine fever virus and hepatitis C virus” (Eur J Med Chem, 2017).
The source made the active and inactive calls. The calls are words filed in the database; no cut-off is given here.

How the values were obtained:
[1] = Cytotoxicity against human Huh7-J17 cells assessed as decrease in cell viability after 72 hrs by MTT assay; assay type: cell-based
Summary of the method: (§1)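 Uninfected Huh7-J17, Huh7-J20 or Huh-7.5 cells incubated with compound, then viability read by MTT. Time stated as 72 h for Huh7-J20 and Huh7-J17, and 48 h for Huh-7.5. Results expressed relative to DMSO-treated cells (100%); CC50 from the dose-response curve.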

Hepatitis C virus [2] = assay: Antiviral activity against HCV Jc1/JFH infected in human Huh7.5 cells assessed as reduction of pseudo-plaque formation after 72 hrs by immunoperoxidase monolayer assay; assay type: functional, organism-based, Hepacivirus hominis; settings: for IC50: Huh7.5, 72 h
Summary of the method: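 Huh-7.5 cells seeded at 1.5 × 10^4 per well, infected next day with Jc1/JFH HCVcc (genotype 2a) at MOI 0.1 for 3 h. Virus removed, medium with compound added; 72 h later cells fixed in cold methanol, permeabilized (0.5% Triton X-100), stained with anti-core antibody (1:300), HRP secondary. Pseudo-plaques counted by microscopy against untreated infected control; IC50 at 50% plaque reduction; three independent experiments.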

Hepatitis C virus [3] = assay: Antiviral activity against HCV infected in human Huh7-J17 cells assessed as inhibition of viral RNA replication after 72 hrs by bright-glo luciferase reporter assay; assay type: functional, organism-based, Hepacivirus hominis
Summary of the method: (§2)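 Huh7-J17 replicon cells seeded in 96-well plates together with compound, DMSO or sofosbuvir and incubated 72 h. Cells lysed and luciferase read with Bright-Glo. Values expressed as % of DMSO-treated cells; IC50 from dose-response fit; three experiments.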

[4] = Selectivity index, ratio of CC50 for Huh7.5 cells to IC50 for HCV Jc1/JFH; assay type: toxicity; settings: human, read-out: Ratio CC50/IC50
Summary of the method: (§3)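 Selectivity index is CC50/IC50, taken from the cell viability assay (SK6 by MTS, Huh-7.5 by MTT) and the matching pseudo-plaque reduction assay.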

[5] = Cytotoxicity against human Huh7.5 cells assessed as reduction in cell viability after 72 hrs by MTT method; assay type: cell-based
[6] = Selectivity index, ratio of CC50 for SK6 cells to IC50 for CSFV; assay type: toxicity; settings: pig, read-out: Ratio CC50/IC50; summary of the method: as §3
[7] = tested on: Classical swine fever virus; assay: Antiviral activity against CSFV infected in SK6 cells assessed as reduction of pseudo-plaque formation after 2 days by immunoperoxidase monolayer assay; assay type: functional, organism-based; settings: 48 h
[8] = Cytotoxicity against SK6 cells assessed as reduction in cell viability after 2 days by MTS method; assay type: cell-based, Sus scrofa; settings: pig; for Activity: 48 h; for CC50 at 48 h: SK6 cells
Summary of the method: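 SK6 viability by MTS (CellTiter 96 AQueous) assay; CC50 is the concentration reducing viability by 50%, taken from the dose-response curve.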

Hepatitis C virus [9] = assay: Antiviral activity against HCV genotype 2a JFH1 infected in human Huh7-J20 cells assessed as inhibition of viral RNA replication at 1.56 to 75 uM after 72 hrs by SEAP reporter assay; assay type: functional, organism-based; settings: Hepacivirus hominis, JFH-1
Summary of the method: (§4)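 Huh7-J20 SEAP reporter cells, infected with JFH-1 HCVcc, read-out SEAP chemiluminescence in supernatant after 72 h. Model 1: 1 h compound pretreatment, 3 h infection with compound, then compound-free medium. Model 2: same, with compound kept for the full 72 h. Model 3: 3 h infection, compound added afterwards only. DMSO control; three experiments.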

Hepatitis C virus [10] = assay: (§5) Antiviral activity against HCV genotype 2a JFH1 infected in human Huh7-J20 cells assessed as inhibition of viral entry at 1.56 to 75 uM pretreated for 1 hr with cells followed by viral infection for 3 hrs and subsequent compound washout measured after 72 hrs by SEAP reporter assay; assay type: functional, organism-based; settings: Hepacivirus hominis, JFH-1; summary of the method: as §4
[11] = Cytotoxicity against human Huh7-J20 cells assessed as decrease in cell viability at 1.56 to 75 uM after 72 hrs by MTT assay; assay type: cell-based; summary of the method: as §1
Hepatitis C virus [12] = assay: as §5, with “of complete” for “of”, “life cycle” for “entry”, “subsequent addition of fresh medium with” for “subsequent”, “compound” for “compound washout”; assay type: functional, organism-based; settings: Hepacivirus hominis, JFH-1; summary of the method: as §4
Hepatitis C virus [13] = assay: Antiviral activity against HCV genotype 2a JFH1 infected in human Huh7-J20 cells assessed as inhibition of viral assembly at 1.56 to 75 uM after 72 hrs by SEAP reporter assay; assay type: functional, organism-based; settings: Hepacivirus hominis, JFH-1; summary of the method: as §4
[14] = Effect on actin levels in human Huh7.5 cells at 3.12 to 75 uM under reducing condition after 48 hrs by Western blot method; assay type: ADME, cell-based
Summary of the method: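 Huh-7.5 cells infected with HCV (MOI 0.1), washed after 1–6 h, then treated with inhibitor. Lysed in RIPA buffer with protease inhibitors after 48 h (methods; legend gives 72 h p.i.). 20 µg protein run on reducing SDS-PAGE; Western blot probed with anti-E1 mAb (1:2000) and anti-actin (1:1000).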

[15] = Effect on actin levels in SK6 cells at 3.75 to 30 uM under non-reducing condition after 48 hrs by Western blot method; assay type: ADME, cell-based, Sus scrofa; settings: pig
Hepatitis C virus [16] = assay: Antiviral activity against HCV Jc1/JFH infected in human Huh7.5 cells assessed as downregulation of NS5B gene expression after 48 hrs by RT-PCR method; assay type: functional, organism-based; settings: Hepacivirus hominis
Summary of the method: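 Huh-7.5 cells infected with HCV (MOI 0.1) for 4 h, washed, then cultured with compound for 48 h. Total RNA isolated; 1 µg reverse-transcribed with an NS5B-specific reverse primer, then PCR for NS5B. Band densitometry expressed as % of untreated infected control.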

[17] = tested on: Classical swine fever virus; assay: Inhibition of CSFV glycosyltransferase in SK6 cells assessed as downregulation of viral E2 levels under non-reducing condition after 48 hrs by Western blot method; assay type: cell-based
Hepatitis C virus [18] = assay: Antiviral activity against HCV infected in human Huh7-J17 cells assessed as inhibition of viral RNA replication at 75 uM after 72 hrs by bright-glo luciferase reporter assay relative to control; assay type: functional, Hepacivirus hominis; summary of the method: as §2

| Compound | CC50 at 72 h [1] [µM] | IC50 (Hepatitis C virus [2]) [µM] | IC50 (Hepatitis C virus [3]) [µM] | selectivity ratio [4] | CC50 at 72 h [5] [µM] | selectivity ratio [6] | IC50 [7] [µM] | Activity [8] | CC50 at 48 h [8] [µM] | inhibition (Hepatitis C virus [9]) | inhibition (Hepatitis C virus [10]) | Activity [11] | Activity (Hepatitis C virus [2]; Hepacivirus hominis) | inhibition (Hepatitis C virus [12]) | inhibition (Hepatitis C virus [13]) | Activity [14] | Activity [15] | Activity (Hepatitis C virus [16]) | inhibition [17] | inhibition at 75 µM (Hepatitis C virus [18]) [%] |
| --- | --- | --- | --- | --- | --- | --- | --- | --- | --- | --- | --- | --- | --- | --- | --- | --- | --- | --- | --- | --- |
| CC(C)OC(=O)[C@H](C)N[P@](=O)(OC[C@H]1O[C@@H](n2ccc(=O)[nH]c2=O)[C@](C)(F)[C@@H]1O)Oc1ccccc1 [SOFOSBUVIR] | 23.5 | 0.26 | 0.028 | 119 | 31 | – | – | – | – | – | – | – | – | – | – | – | – | – | – | – |
| CC(=O)OC[C@H]1O[C@@H](Sc2ccc(NC(=O)[C@H]3O[C@@H](n4ccc(=O)[nH]c4=O)[C@@H]4OC(C)(C)O[C@@H]43)cn2)[C@H](OC(C)=O)[C@@H](OC(C)=O)[C@@H]1OC(C)=O | – | 244 | – | 1.1 | 271 | > 1.2 | > 325 | Dose-dependent effect | > 380 | – | – | – | – | – | – | – | – | – | – | – |
| O=C(Nc1ccc(S[C@@H]2O[C@H](CO)[C@@H](O)[C@H](O)[C@H]2O)nc1)[C@H]1O[C@@H](n2ccc(=O)[nH]c2=O)[C@H](O)[C@@H]1O | – | 402 | – | 1.05 | 420 | 1 | 370 | Dose-dependent effect | 380 | – | – | – | – | – | – | – | – | – | – | – |
| CC(=O)OC[C@H]1O[C@@H](Sc2ccc(NC(=O)[C@H]3O[C@@H](n4ccc(=O)[nH]c4=O)[C@H](O[Si](C)(C)C(C)(C)C)[C@@H]3O[Si](C)(C)C(C)(C)C)cn2)[C@H](OC(C)=O)[C@@H](OC(C)=O)[C@H]1OC(C)=O | 245 | 7 | 3.74 | 24.7 | 173 | 25.2 | 6 | Dose-dependent effect | 151 | Active | inactive | Non-Toxic | Dose-dependent effect | Active | Active | Non-Toxic | Non-Toxic | Dose-dependent effect | Dose-dependent effect | 90 |
| CC(=O)OC[C@H]1O[C@@H](Sc2ccc(NC(=O)[C@H]3O[C@@H](n4ccc(=O)[nH]c4=O)[C@@H]4OC(C)(C)O[C@@H]43)cn2)[C@H](OC(C)=O)[C@@H](OC(C)=O)[C@H]1OC(C)=O | – | 271 | – | 1.2 | 312 | > 1.2 | > 299 | Dose-dependent effect | > 353 | – | – | – | – | – | – | – | – | – | – | – |
| CC(C)(C)[Si](C)(C)OC[C@H]1O[C@@H](Sc2ccc(NC(=O)[C@H]3O[C@@H](n4ccc(=O)[nH]c4=O)[C@H](O[Si](C)(C)C(C)(C)C)[C@@H]3O[Si](C)(C)C(C)(C)C)cn2)[C@H](OC(=O)c2ccccc2)[C@@H](OC(=O)c2ccccc2)[C@@H]1OC(=O)c1ccccc1 | – | > 236 | – | > 1.1 | > 270 | 1.9 | 97 | Dose-dependent effect | 186 | – | – | – | – | – | – | – | – | – | – | – |
